Source: PubChem
SR-BI HDL uptake: blocks mouse SR-BI lipid uptake from DiI-HDL; AID 488896; ldlA[mSR-BI] CHO cells, DiI-HDL uptake fluorescence, 3 h; 320,000 tested, 0.96% active; inhibition, % at 12.5 µM; Q61009;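 active = mean replicate inhibition of at least 70% and a set share of replicates each scoring 70 or more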
Target sequence (Q61009 whole entry, looked up): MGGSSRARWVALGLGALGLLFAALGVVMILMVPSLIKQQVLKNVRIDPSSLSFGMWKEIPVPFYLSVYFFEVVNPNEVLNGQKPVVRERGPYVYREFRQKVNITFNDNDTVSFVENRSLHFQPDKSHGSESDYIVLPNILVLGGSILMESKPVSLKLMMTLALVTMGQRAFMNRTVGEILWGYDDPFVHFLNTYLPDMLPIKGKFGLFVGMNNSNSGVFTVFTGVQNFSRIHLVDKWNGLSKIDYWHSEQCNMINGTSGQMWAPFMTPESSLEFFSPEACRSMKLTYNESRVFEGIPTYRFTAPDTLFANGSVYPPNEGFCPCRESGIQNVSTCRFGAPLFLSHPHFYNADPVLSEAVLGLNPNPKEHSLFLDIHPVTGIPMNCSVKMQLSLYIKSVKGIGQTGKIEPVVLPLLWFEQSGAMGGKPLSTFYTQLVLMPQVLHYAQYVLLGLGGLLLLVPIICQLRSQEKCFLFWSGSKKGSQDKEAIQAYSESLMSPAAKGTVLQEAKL
Vif inh: blocks HIV Vif function. HEK293T cells, Vif self-association by quenched fluorescence, imaging, 24 h. inhibition, % at 7.49 µM. 340,000 tested, 0.35% active. AID 602346; in the data active = inhibition above about 50%, passing the limit was not always enough
C2C12 statin: protects C2C12 myotubes from simvastatin toxicity; ATP luminescence, 48 h; scaled: DMSO 0, geranylgeraniol control 100; rescue of ATP level, % at 7.49 µM; 330,000 tested, 0.78% active; AID 602340;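 active = mean ATP rescue above about 67%, or every replicate alone reaching that limit, limit read from the data, passing the limit was not always enough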;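 note: myotubes were challenged with 10 µM simvastatin during compound exposure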
SR-BI uptake up: enhances SR-BI lipid uptake from DiI-HDL; CHO ldlA[mSR-BI] cells, DiI-HDL uptake fluorescence, 3 h; 100 = double the neutral-control signal; 320,000 tested, 0.096% active; activation, % at 12.5 µM;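 active = mean replicate activation of at least 60% and every replicate at or above 60%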
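Material: SR-BI-overexpressing, LDLR-lacking CHO cells | Dosing: Single compound concentration, delivered by pin transfer | Probe or stimulus: Labelled HDL, 10 µg/mL | Signal: Bottom-read cell fluorescence after medium removal, ex 550/em 595 nm | Schedule: 3 h, 37 °C | Evaluation: HDL uptake via cellular fluorescence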
Hits are given with their value; i = inactive; ? = inconclusive; nt = not tested or not shown. Shown are actives, neighbours in structure and some others; about 1.7% of the full set was active somewhere.

SMILES	SR-BI HDL uptake	Vif inh	C2C12 statin	SR-BI uptake up
COc1ccccc1NC(=O)N[C@H]1CC[C@@H](CCNS(=O)(=O)c2ccccc2)O[C@@H]1CO	nt	nt	i	nt
CC1CCC(NC(=O)N(CCCl)N=O)CC1 (configuration not stated)	i	59	i	i
CCCNS(=O)(=O)c1ccc(OCC(=O)OC)cc1	i	i	130	i
Cc1cc(NS(=O)(=O)c2ccc(NC(=O)c3ccc(Cl)cc3Cl)cc2)no1	i	55.2	i	i
O=C(CCCC(=O)Nc1cccc(Br)c1)N/N=C/c1cc([N+](=O)[O-])ccc1O	i	i	i	i
COc1cc(NC(=O)c2cc(-c3ccccc3)nc3c2cnn3C(C)C)cc(OC)c1OC	i	i	i	i
O=C(COC(=O)COc1ccccc1)Nc1ccc(Br)cc1F	i	?	i	63
CN1CCN(c2ccc(Cl)cc2NC(=O)c2nn(-c3ccccc3)c(=O)c3ccccc23)CC1	i	i	nt	i
COCC(=O)N1CC[C@@H]2[C@H]1c1cc(-c3cccc(OC)c3)ccc1N(C)[C@@H]2CO	nt	nt	i	nt
Cn1ncc(Cl)c1C(=O)Nc1cccc(Cl)c1	i	i	i	i
O=C1C2C3C=CC(C4CC34)C2C(=O)N1/N=C/c1ccc([N+](=O)[O-])s1 (configuration not stated)	i	i	nt	i
CCC(CC)C(=O)Nc1cc(C(=O)OC)ccc1C(=O)OC	i	i	nt	66.6
COc1ccc(C(=O)N/C(=C/c2cccs2)C(=O)NN)cc1OC	75	i	nt	i
COc1cc2c(cc1NC(=O)c1cccnc1)oc1ccccc12	nt	i	i	nt
CCn1nc(C)c(Br)c1-c1nc(CS(=O)(=O)c2ccsc2)no1	nt	56	i	nt
CC(=O)C1=C(C)NC(SCC(=O)c2ccc(Cl)c(Cl)c2)=C(C#N)C1c1ccco1 (configuration not stated)	i	82.1	i	i
CO[C@@H]1CN(C)C(=O)c2cc(NC(C)=O)ccc2OC[C@@H](C)N(C(=O)CC2CC2)C[C@@H]1C	nt	nt	i	nt
CC(C)c1ccc(NC(=O)CN(Cc2ccccc2)S(C)(=O)=O)cc1	i	i	i	i
Cc1ccc2sc(N3CCN(C(=O)c4ccc([N+](=O)[O-])o4)CC3)nc2c1C	i	i	85.0	i
Cc1ccc(C(=O)Nc2ccc(Br)cc2)cc1S(=O)(=O)Nc1ccccn1	i	i	nt	i
COc1cc(C(=O)Nc2ccc3c(c2)OCO3)ccc1OCc1c(C)noc1C	i	i	nt	i
CC1CC/C(=C\c2ccc3c(c2)OCO3)C(=O)/C1=C/c1ccc2c(c1)OCO2 (configuration not stated)	i	i	206.9	i
COc1ccc(NC(=O)N[C@@H]2C=C[C@H](CC(=O)NC3CCCCC3)O[C@H]2CO)cc1	nt	nt	i	nt
COc1cccc(C(=O)NNC(=O)C2CC(C)=C(C)CC2C(=O)O)c1 (configuration not stated)	nt	i	98.5	nt
CCc1c(C#N)c(SCCC(=O)Nc2ccc(C)cc2)nc2c1C(=O)CC(C)(C)C2	73.2	i	i	i
SMILES	SR-BI HDL uptake	Vif inh	C2C12 statin	SR-BI uptake up
O=C(NCc1ccccc1C(F)(F)F)c1cccc2c1C(=O)c1ccc(N3CCC(N4CCCCC4)CC3)cc1S2(=O)=O	nt	75.1	i	nt
O=C(C[C@@H]1C[C@H]2c3cc(NC(=O)NC4CCCC4)ccc3O[C@H]2[C@H](CO)O1)NCc1ccc(Cl)cc1	nt	nt	i	nt
Cc1c(CCCl)c(Cl)n2c(nc3ccccc32)c1C#N	i	61	nt	i
CC(C)NC(=O)N(C)C[C@H]1Oc2cc(C#Cc3ccccn3)ccc2S(=O)(=O)N([C@H](C)CO)C[C@H]1C	nt	nt	i	nt
O=C(c1ccc([N+](=O)[O-])o1)N1CCN(c2nc3ccc(F)cc3s2)CC1	i	i	68.0	i
O=C(N1CCCCCC1)N1CCN(S(=O)(=O)N2CCCCC2)CC1	i	i	100.7	i
COc1ccc(C(=O)Nc2ccc(C3(C#N)CCCC3)cc2)cc1	88	i	i	i
Cc1oc(-c2cc(F)ccc2F)nc1CN1CCN(c2ncnc3ccccc23)CC1	i	i	nt	i
CC1=C(/C=C/C(C)=C/C=C/C(C)=C/C(=O)O)C(C)(C)CCC1	i	65	i	i
C[C@@H]1CN([C@H](C)CO)C(=O)c2cccc(NS(=O)(=O)c3ccc(F)cc3)c2O[C@H]1CN(C)CC1CC1	nt	nt	i	nt
COc1ccc(CN(C)C[C@@H]2Oc3ccc(NC(=O)Nc4ccc5c(c4)OCO5)cc3CC(=O)N([C@@H](C)CO)C[C@H]2C)cc1	nt	nt	i	nt
Cc1ccc(S(=O)(=O)Nc2ccc3c(c2)C(=O)N([C@@H](C)CO)C[C@H](C)[C@@H](CN(C)C)OCCCC[C@H](C)O3)cc1	nt	nt	i	nt
COc1ccc(-c2nn(-c3ccccc3)cc2/C=N/Nc2ccc(S(N)(=O)=O)cc2[N+](=O)[O-])cc1OC	79	i	i	i
CCC(=O)N[C@H]1CC[C@H](CC(=O)OC)O[C@@H]1CO	nt	nt	i	nt
C[C@H](CO)N1C[C@H](C)[C@H](CN(C)S(=O)(=O)c2cccs2)OCCCC[C@H](C)Oc2ccc(N(C)C)cc2C1=O	nt	nt	i	nt
O=S(=O)(N[C@H]1CC[C@@H](CCn2cc(-c3ccc(F)cc3)nn2)O[C@@H]1CO)c1ccccc1F	nt	nt	i	nt
O=C(Nc1ccc2c(c1)[C@@H]1C[C@H](CC(=O)N3CCOCC3)O[C@@H](CO)[C@@H]1O2)NC1CCCC1	nt	nt	i	nt
O=C(Cn1cnc2ccccc2c1=O)Nc1nc2ccccc2s1	i	i	nt	i
O=C(C[C@H]1CC[C@@H]2[C@H](COC[C@@H](O)CN2S(=O)(=O)c2cccc(Cl)c2)O1)NC1CCC1	nt	nt	i	nt
COc1cc(/C=N/NC(N)=S)ccc1OCC(=O)Nc1ccc(C)c(C)c1	72.7	i	i	i
CCC1=NN(C(=O)c2ccc(C)cc2)C(O)(c2ccc(Br)cc2)C1 (configuration not stated)	i	i	nt	103
Cn1c(/C=C(\C#N)C(N)=S)ccc1-c1ccc(Br)cc1	73.6	i	nt	i
CC(C)NC(=O)Nc1ccc2c(c1)CC(=O)N([C@@H](C)CO)C[C@H](C)[C@@H](CN(C)C(=O)Nc1cccc3ccccc13)O2	nt	nt	i	nt
CCOc1nnc(C)c2c(C)n(-c3ccc(Cl)cc3)nc12	i	i	119	i
CCCCCCOC(=O)CCc1c(C)nc(N)[nH]c1=O	i	i	98.4	i
CN(C)C(=O)C[C@H]1CC[C@@H]2[C@H](COC[C@@H](O)CN2CC2CCCCC2)O1	nt	nt	i	nt
Cc1cc(C)c(C)c(S(=O)(=O)N2CCCCC2C(=O)O)c1C (configuration not stated)	i	55.3	i	i
CN(C)CC(=O)Nc1ccc2c(c1)[C@@H]1C[C@@H](CC(=O)NCC3CC3)O[C@@H](CO)[C@@H]1O2	nt	nt	i	nt
C/C(=N\NC(=O)c1c(Cl)cnn1C)c1cccc(NC(=O)C(C)C)c1	i	i	nt	i
